aDG glyco up = activators of alpha-DG glycosylation, primary screen, uHTS, Pro5-aDG cells, AlphaScreen; 360,000 tested, 0.22% active; alpha-DG glycosylation AlphaScreen (IIH6); 0% Pro5, 100% B10-LARGE cell signal; activation, % at 10 µM; AID 624168, 2012;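 active means activation of at least 8% versus controls, or a plate z-score of at least 8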;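 further: Pro5 are CHO cells carrying HIG-tagged alpha-DG that lacks glycosylation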
MPTP inh = mitochondrial permeability transition pore inhibitors, primary screen, biochemical, isolated mouse mitochondria, absorbance. inhibition, % at 10 µM. 360,000 tested, 1.4% active. Ca2+ swelling absorbance, 30 min;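 active means inhibition of 50% or more, scaled per plate between neutral and stimulator controls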;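 further: 0% = DMSO wells given calcium and 100% = 1 mM EGTA wells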
XBP1 UPR activ = activators of adaptive XBP1 UPR arm, primary screen, cell-based, CHO-XBP1 luciferase reporter, luminescence, uHTS. IRE1-XBP1 UPR activation; percent of tunicamycin response, DMSO as zero. activation, % at 20 µM. 330,000 tested, 0.33% active. AID 463104, 2010;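 active means versus positive control, 20 µM dose yields 30% or more activation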;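 further: 100% = tunicamycin at 10 µg/mL and 0% = DMSO only wells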
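assay system = CHO-XBP1 luciferase reporter cells | amount = 1000 cells/well | buffer or medium = F12 plus 10% FBS | compound dosing = single point, 20 µM final compound, 1% DMSO | incubation = 16-18 h cell attachment at 37 °C, then 6 h compound exposure | detection = Steady-Glo luminescence read | controls = tunicamycin 10 µg/mL and vehicle-only wells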
CHOP UPR activ = activators of apoptotic CHOP UPR arm, primary screen, cell-based, CHO-CHOP luciferase reporter, luminescence, uHTS. 330,000 tested, 0.34% active. AID 449763, 2010. UPR activation; percent of tunicamycin response over DMSO baseline. activation, % at 10 µM;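 active means at 10 µM dose, activation of 40% or more, normalized to positive control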;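 further: 100% = tunicamycin at 10 µg/mL and 0% = DMSO alone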
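Assay system: CHO-CHOP cells, stable luciferase reporter of PERK-eIF2a-CHOP signalling / Buffer or medium: F12 plus 10% serum / Compound dosing: one dose, 10 µM in 0.5% DMSO / Times: 6 h compound treatment, 37 °C / Technique: luciferase luminescence / Read-out: % reporter activation, DMSO baseline versus tunicamycin full activation / Benchmarks: tunicamycin and DMSO controls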
GRIN3A LBD mod = binders of NR3A ligand-binding domain, primary screen, biophysical, differential scanning fluorimetry, uHTS; 340,000 tested, 2.5% active; Tm shift relative to glycine control, % at 25 µM; NR3A LBD differential scanning fluorimetry, Tm shift; 0% = protein alone, 100% = glycine-bound protein; Glutamate receptor ionotropic, NMDA 3A (GRIN3A) ligand-binding domain;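 active means melting temperature shift of at least 10% of the positive control shift, at one fixed dose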
CHOP inh = inhibitors of CHOP promoter induction, primary screen, cell-based, unfolded protein response, luciferase reporter; CHO-K1 CHOP-promoter luciferase, tunicamycin-induced, 15-18 h; inhibition, % at 10 µM; 220,000 tested, 3.8% active; AID 2732, 2010;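 active means compounds that reduced the stress-induced luciferase reporter signal by more than about 70% of percent inhibition, limit read from the data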;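 further: 0% = tunicamycin plus vehicle and 100% = wells without tunicamycin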
MPTP counter = fluorescence retest of MPTP screen hits in isolated mitochondria, single concentration; shares compounds with MPTP inh; membrane potential, Rhodamine 123 fluorescence; inhibition, % at 10 µM; 5,000 tested, 78% active; AID 624504, 2012; in the data active means inhibition above about 22%;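 further: 0% = DMSO vehicle and 100% = positive control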
MPTP abs DR = mitochondrial permeability transition pore inhibitors, dose response, biochemical, absorbance, uHTS hits; shares compounds with MPTP inh; isolated mitochondria swelling; IC50, µM; 780 tested, 58% active; AID 651561, 2012; in the data active means IC50 below about 20 µM
MPTP counter DR = fluorescent counter-screen in isolated mitochondria, dose response, counter-screen for MPTP inhibitor project, biochemical, fluorescence, uHTS hits | shares compounds with MPTP inh | isolated mitochondria counterscreen, fluorescence read-out | IC50, µM | 780 tested, 49% active | AID 651564, 2012; in the data active means IC50 below about 80 µM
An asterisk follows results filed as active; nt = not tested or not shown. Hits are enriched below; roughly 5.6% of the tested compounds scored in any of these assays.

SMILES	aDG glyco up	MPTP inh	XBP1 UPR activ	CHOP UPR activ	GRIN3A LBD mod	CHOP inh	MPTP counter	others
O=C(Cc1sc(-c2ccccc2)nc1-c1ccccc1)Nc1ccc(Cl)cc1	0.0	68.6*	-1.5	3.2	24.1*	-4.9	6.3	MPTP abs DR=12.4*;MPTP counter DR=<2.5*
O=C(O)CSC1CC(=O)N(c2ccc(Cl)cc2)C1=O (stereo unspecified)	0.2	-2.2	-1.5	-1.0	-1.2	13.8	nt
CC[C@]12c3[nH]c4ccc(Cl)cc4c3CCN1C(=O)[C@@H](CC(=O)NC/C=C(\C)CCC=C(C)C)C[C@@H]2C(=O)N1CCN(C(=O)C2CC2)CC1	0.2	-1.5	20.6	15.0	1.6	nt	nt
[N-]=C=C1C(=O)NC(=O)C([n+]2ccc(-c3ccncc3)cc2)C1c1ccccc1C(F)(F)F (stereo unspecified)	0.1	6.1	-0.8	0.5	2.0	13.3	nt
CC(=O)N1CCC(C(=O)NCCOc2ccc(C)cc2)CC1	0.0	0.4	-3.2	1.6	2.8	nt	nt
CC(C)CCNC(=S)Nc1ccc(Br)cc1	0.6	100.3*	2.4	4.4	1.1	6.5	88.2*
CCc1nc2c(OCc3ccccc3C(=O)OC)cccn2c1N(C)C(=O)Nc1ccccc1OC	-0.1	0.5	nt	nt	nt	nt	nt
NC(=S)NNc1ccnc2cc(Cl)ccc12	0.2	-1.6	-2.2	-0.9	0.8	-17.6	nt
COC(=O)c1cccc(NC(=O)Nc2ccc(Cl)cc2)c1	0.4	76.9*	8.3	4.4	35.4*	11.2	92.3*
CCN(CC)C(=O)c1ccc(S(=O)(=O)N2CCC(c3nc4ccccc4s3)CC2)cc1	3.6	89.3*	-2.2	3.0	1.1	73.5*	93.8*
Cc1ccc(OCCC(=O)Nc2ccc(F)c(Cl)c2)cc1	0.0	66.9*	-1.6	-0.1	-2.3	56.7	63.7*
Cc1ccc(OCCCCNC2CCCC(C)C2C)c(C)c1 (stereo unspecified)	7.6	59.9*	-0.3	1.7	-0.4	54.6	-1.1
O=C1C(Cl)=C(N2CCN(Cc3ccccc3)CC2)C(=O)N1c1ccccc1	0.0	0.8	0.1	-0.5	-5.8	54.0	nt
C[C@H]1CN([C@@H](C)CO)C(=O)CCCn2nncc2CO[C@@H]1CN(C)S(=O)(=O)c1ccc(-c2ccccc2)cc1	0.0	-1.9	nt	nt	nt	nt	nt
O=C(COC(=O)c1ccccc1O)Nc1ccc(N2CCOCC2)cc1	0.0	-0.1	0.0	0.4	0.1	nt	nt
CCCCSCCCNC(=O)Nc1ccc(CC)cc1	-0.1	85.9*	-0.2	2.2	-3.1	-0.3	83.4*
Cc1ccc(Cl)cc1N1CCN(C(=O)CSc2nnc3n2C(C)(C)Cc2ccccc2-3)CC1	3.1	94.0*	7.2	8.7	-2.1	81.1*	90.0*
O=C(COC(=O)Cc1ccc(S(=O)(=O)N2CCOCC2)s1)Nc1ccccc1Cl	-0.1	-1.1	-1.4	-0.5	-2.5	nt	nt
Cc1ccc(-c2nnc(SCC(=O)N/N=C/c3ccc(C(=O)O)cc3)n2C2CCCCC2)cc1	0.2	-0.1	-1.1	1.5	-1.1	nt	nt
CCOC(=O)c1cc(NC(=O)COc2ccc([N+](=O)[O-])cc2)cc(C(=O)OCC)c1	-0.2	50.3*	-2.9	-2.3	-3.4	35.5	56.1*
